Laboratory results from ChEMBL document CHEMBL3352189 (J Med Chem, 2014).
Converted amounts (≈) assume the structure as drawn. The source made the active and inactive calls. The rule behind the calls is not given here.

Experiments:
Cytochrome P450 2C19 = Cytochrome P450 2C19 (Homo sapiens, UniProt P33261); experiment: Inhibition of human CYP2C19 at 10 uM; assay type: ADME; conditions: 10 µM
CYP2D6 = CYP2D6 (Homo sapiens, UniProt P10635); experiment: Inhibition of human CYP2D6 at 10 uM; assay type: ADME
[1] = system: Venezuelan equine encephalitis virus; experiment: Antiviral activity against Venezuelan equine encephalitis virus TC83 infected in Vero 76 cells assessed as reduction in virus-induced cytopathic effect after 2 days by Celltiter-Glo reagent based assay; assay type: functional, organism-based; conditions: TC83, Vero 76, 48 h
[2] = Cytotoxicity against african green monkey Vero 76 cells after 3 days by Celltiter-Glo reagent based assay; assay type: cell-based; conditions: chlorocebus sabaeus, vero 76, 72 h
Outline: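 Vero 76 cells were seeded overnight at 12 000/well and given an 8-point 2-fold compound series (20 mM DMSO stock) in EMEM/10% FBS with no virus. Viability was read by CellTiter-Glo after 3 days relative to untreated cells. Run in duplicate; CC50 from a four-parameter logistic or sigmoidal fit.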

[3] = Selectivity index, ratio of CC50 for african green monkey Vero 76 cells to EC50 for Venezuelan equine encephalitis virus TC83; assay type: toxicity, cell-based; conditions: read-out: Ratio CC50/EC50
[4] = system: Venezuelan equine encephalitis virus; experiment: Antiviral activity against Venezuelan equine encephalitis virus V3526 infected in Vero 76 cells assessed as reduction in virus-induced cytopathic effect after 2 days by Celltiter-Glo reagent based assay; assay type: functional, organism-based; conditions: V3526, Vero 76, 48 h
[5] = system: Venezuelan equine encephalitis virus; experiment: Antiviral activity against Venezuelan equine encephalitis virus TrD infected in Vero 76 cells assessed as reduction in virus-induced cytopathic effect after 2 days by Celltiter-Glo reagent based assay; assay type: functional, organism-based; conditions: Vero 76, 48 h
[6] = system: Venezuelan equine encephalitis virus; experiment: Antiviral activity against Venezuelan equine encephalitis virus TC83 infected in Vero 76 cells assessed as reduction in viral titer at 1 uM by crystal violet staining based microplaque assay relative to untreated control; assay type: functional
[7] = system: Venezuelan equine encephalitis virus; experiment: Antiviral activity against Venezuelan equine encephalitis virus TrD infected in Vero 76 cells assessed as reduction in viral titer at 5 uM by crystal violet staining based microplaque assay relative to untreated control; assay type: functional, organism-based
[8] = system: Venezuelan equine encephalitis virus; experiment: Antiviral activity against Venezuelan equine encephalitis virus TrD infected in Vero 76 cells assessed as reduction in viral titer at 1 uM by crystal violet staining based microplaque assay relative to untreated control; assay type: functional
[9] = system: Venezuelan equine encephalitis virus; experiment: Antiviral activity against Venezuelan equine encephalitis virus TrD infected in Vero 76 cells assessed as reduction in viral titer at 0.5 uM by crystal violet staining based microplaque assay relative to untreated control; assay type: functional, organism-based
[10] = system: Venezuelan equine encephalitis virus; experiment: Antiviral activity against Venezuelan equine encephalitis virus TC83 infected in Vero 76 cells assessed as reduction in viral titer by crystal violet staining based microplaque assay relative to untreated control; assay type: functional, organism-based; conditions: TC83, Vero 76
[11] = Aqueous solubility in PBS buffer; assay type: physicochemical
Outline: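 Solubility measured in 1× PBS at pH 7.4.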

[12] = Permeability at pH 7.4 by PAMPA assay; assay type: ADME

Chain of Cytochrome P450 2C19 (P33261 whole entry): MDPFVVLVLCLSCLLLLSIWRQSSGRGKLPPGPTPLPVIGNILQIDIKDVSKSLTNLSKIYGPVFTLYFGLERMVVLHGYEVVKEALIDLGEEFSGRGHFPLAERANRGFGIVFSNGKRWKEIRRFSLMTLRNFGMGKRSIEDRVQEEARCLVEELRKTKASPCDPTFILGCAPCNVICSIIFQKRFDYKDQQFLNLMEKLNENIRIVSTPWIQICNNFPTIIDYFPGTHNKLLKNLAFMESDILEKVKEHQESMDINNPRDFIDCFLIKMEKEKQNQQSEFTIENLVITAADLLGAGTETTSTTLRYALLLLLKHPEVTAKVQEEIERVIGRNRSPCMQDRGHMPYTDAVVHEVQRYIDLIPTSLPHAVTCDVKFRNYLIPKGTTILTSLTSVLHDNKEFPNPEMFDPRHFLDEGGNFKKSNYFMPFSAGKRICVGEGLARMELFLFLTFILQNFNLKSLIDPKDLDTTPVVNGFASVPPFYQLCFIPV
Chain of CYP2D6 (P10635 whole entry): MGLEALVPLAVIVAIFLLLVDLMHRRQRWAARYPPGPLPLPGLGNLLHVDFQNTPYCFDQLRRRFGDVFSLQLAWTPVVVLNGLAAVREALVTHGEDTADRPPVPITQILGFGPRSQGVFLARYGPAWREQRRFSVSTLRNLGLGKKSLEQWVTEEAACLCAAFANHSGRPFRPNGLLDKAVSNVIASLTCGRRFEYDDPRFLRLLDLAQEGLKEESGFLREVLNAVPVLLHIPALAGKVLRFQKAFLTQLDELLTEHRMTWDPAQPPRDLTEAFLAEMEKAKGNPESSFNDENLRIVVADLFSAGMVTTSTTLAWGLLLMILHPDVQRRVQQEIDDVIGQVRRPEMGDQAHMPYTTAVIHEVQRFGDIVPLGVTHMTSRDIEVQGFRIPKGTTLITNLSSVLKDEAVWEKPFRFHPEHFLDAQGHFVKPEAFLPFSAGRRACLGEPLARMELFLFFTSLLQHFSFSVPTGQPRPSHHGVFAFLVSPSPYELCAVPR

Row | SMILES | EC50 [1] [nM] | CC50 [2] [nM] | selectivity ratio [3] | other results
1 | Cc1c(OCC(F)(F)F)ccnc1C[S+]([O-])c1nc2ccccc2[nH]1 (configuration not stated) [LANSOPRAZOLE] |  |  |  | inhibition (INH) (Cytochrome P450 2C19): 86%
2 | C=C[C@H]1C[N@@]2CC[C@H]1C[C@@H]2[C@@H](O)c1ccnc2ccc(OC)cc12 [QUINIDINE] |  |  |  | inhibition at 10 µM (CYP2D6): 88%
3 | COc1ccc(NC(=O)c2cc([N+](=O)[O-])ccc2/N=C2\CN(C)CCN2C)cc1 | 40 | > 50000 | > 1250 | EC50 [4]: 20 nM; EC50 [5]: 50 nM; fold change (FC) [6]: 16000000; inhibition [7]: Active; inhibition [8]: Active; inhibition [9]: Active; EC50 [10]: 170 nM; solubility [11]: 105.6 µg/mL (≈ 266 µM)
4 | CCN1CCN(Cc2nc3ccc([N+](=O)[O-])cc3c(=O)n2-c2ccccc2F)CC1 | 800 | > 50000 |  | EC50 [4]: 300 nM; EC50 [5]: 600 nM; fold change (FC) [6]: 3; inhibition [7]: Active; solubility [11]: > 122 µg/mL
5 | CC(C)N1CCN(Cc2nc3ccc([N+](=O)[O-])cc3c(=O)n2-c2ccccc2F)CC1 | 4400 | > 50000 | > 11.4 | 
6 | CCN1CCN(C)C/C1=N\c1ccc([N+](=O)[O-])cc1C(=O)Nc1ccccc1 | 50 | > 50000 | > 1000 | 
7 | Cn1c(=O)c2[nH]cnc2n(C)c1=O.O [THEOPHYLLINE] |  |  |  | permeability [12]: 0.32 ×10⁻⁶ cm/s
8 | CN1CCN(C)/C(=N/c2ccc(C#N)cc2C(=O)Nc2ccccc2)C1 | 400 | > 50000 | > 125 | 
9 | CCN1CCN(Cc2nc3ccc([N+](=O)[O-])cc3c(=O)n2-c2cccc(F)c2)CC1 | 400 | > 50000 | > 125 | 
10 | CN1CCN(C)/C(=N/c2cc(Cl)c(C#N)cc2C(=O)Nc2ccccc2)C1 | 100 | > 50000 | > 500 | 
11 | COC(=O)c1ccc(/N=C2\CN(C)CCN2C)c(C(=O)Nc2ccccc2)c1 | 2000 | > 50000 | > 25 | 
12 | O=c1c2cc([N+](=O)[O-])ccc2nc(CN2CCNCC2)n1-c1ccccc1 | 200 | > 50000 | > 250 | 
